Active and inactive are the calls of the source. The calls are words filed in the database; no cut-off is given here.
Key:
[1] = tested on: LS174T; test: Cytotoxicity against human LS174T cells by MTS assay; type: functional, cell-based
Outline: (§1)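 LS174T cells (2,000−5,000/well) grown 24 h, then given 1 h with PBS, enzyme-only staining buffer or antibody-enzyme conjugate (2 units) and washed three to five times. Compound added at 0−25 μM for 72 h.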

[2] = tested on: LS174T; test: Induction of Hsp90-mediated AKT degradation in human LS174T cells in presence of HuCC49deltaCH2-beta galactosidase conjugate by Western blotting at 2 uM; type: functional
Outline: (§2)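 LS174T cells at 50−70% confluence given 1 h with free β-galactosidase or antibody-enzyme conjugate in PBS with 2% FBS, washed, then exposed 24 h to 2 or 10 μM compound. Lysates (30 μg) run on 10% SDS-PAGE and blotted for AKT and β-actin by ECL. AKT expressed as Akt:β-actin ratio relative to control (100%).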

[3] = tested on: LS174T; test: Induction of Hsp90-mediated AKT degradation in human LS174T cells in absence of HuCC49deltaCH2-beta galactosidase by Western blotting at 10 uM; type: functional; outline: as §2
[4] = tested on: LS174T; test: Induction of Hsp90-mediated AKT degradation in human LS174T cells in presence of HuCC49deltaCH2-beta galactosidase conjugate by Western blotting at 10 uM; type: functional; outline: as §2
[5] = tested on: LS174T; test: Induction of Hsp90-mediated AKT degradation in human LS174T cells in absence of HuCC49deltaCH2-beta galactosidase by Western blotting at 2 uM; type: functional; outline: as §2
[6] = tested on: LS174T; test: Induction of Hsp90-mediated AKT degradation in human LS174T cells after 1 hr in presence of HuCC49deltaCH2-beta galactosidase conjugate by Western blotting; type: functional; outline: as §2
[7] = tested on: LS174T; test: Cytotoxicity against human LS174T cells in presence of HuCC49deltaCH2-beta galactosidase conjugate by MTS assay; type: functional, cell-based; outline: as §1

| SMILES | IC50 [1] | Activity [2] | Activity [3] | Activity [4] | Activity [5] | Activity [6] | IC50 [7] |
| --- | --- | --- | --- | --- | --- | --- | --- |
| COC1=C2C[C@@H](C)C[C@H](OC)[C@H](O)[C@@H](C)/C=C(\C)[C@H](OC(N)=O)[C@@H](OC)/C=C\C=C(/C)C(=O)NC(=CC1=O)C2=O [GELDANAMYCIN] | 450 nM |  |  |  |  |  |  |
| CO[C@H]1/C=C\C=C(/C)C(=O)NC2=CC(=O)C(N)=C(C[C@@H](C)C[C@H](OC)[C@H](O)[C@@H](C)/C=C(\C)[C@@H]1OC(N)=O)C2=O |  | 70% | 70% | 70% | 70% |  |  |
| CO[C@H]1/C=C\C=C(/C)C(=O)NC2=CC(=O)C(NCCO[C@@H]3O[C@H](CO)[C@H](O)[C@H](O)[C@H]3O)=C(C[C@@H](C)C[C@H](OC)[C@H](O)[C@@H](C)/C=C(\C)[C@@H]1OC(N)=O)C2=O | > 25000 nM |  |  |  | inactive | 70% | 1120 nM |
